Calls of active or inactive are those of the source. The calls are words filed in the database; no cut-off is given here.

Series [1] has as its system Chikungunya virus. Kind of series: Antiviral activity against Chikungunya virus LR2006_OPY1 infected in african green monkey Vero cells assessed as reduction in virus-induced cytopathogenicity at 100 ug/mL after 3 days by cell titer-blue fluorescent assay. It counts as functional, cell-based. Background: Damage to the host cells serves as the signal in cytopathic effect assays.

Series [2] is described as follows: Cytotoxicity against african green monkey Vero cells assessed as reduction in cell viability after 72 hrs by cell titer-blue fluorescent assay. It counts as cell-based. As to conditions: chlorocebus sabaeus. An outline of the steps: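 Uninfected Vero (CCL-81) cells were seeded at 1 × 10^5 cells/mL, grown for 24 h at 37°C with 5% CO2, then exposed to compound at 4 to 4000 µg/mL for 72 h. CellTiter-Blue was added for 2 h in the dark, and fluorescence was read at 560/590 nm. Viability is given as % of control, from at least three repeats.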

Series [3] deals with Chikungunya virus. Kind of series: Antiviral activity against Chikungunya virus LR2006_OPY1 infected in african green monkey Vero cells assessed as reduction in virus-induced cytopathogenicity after 3 days by cell titer-blue fluorescent assay. It counts as functional, cell-based. As to conditions: 72 h.

As for `CN(C)c1ccc(/C=C2\SC(=S)NC2=O)cc1`, in the series on Chikungunya virus [1], the inhibition entry is “inactive”. Also, in series [2], the cytotoxic concentration (CC50) – broadly, the concentration that lowers cell viability or growth by half – at 72 h was over 100 µM.
Regarding `NC1=NC(=O)/C(=C/c2ccccc2[N+](=O)[O-])S1`, the IC50 (in general, the concentration at which inhibition is half-maximal) in the series on Chikungunya virus [3] was found to be 40.1 µM. In addition, the CC50 at 72 h in series [2] was over 100 µM.
Take `COc1ccc(/C=C2\SC(=S)NC2=O)cc1`: the inhibition entry with Chikungunya virus [1] is “inactive”. In addition, the CC50 at 72 h in series [2] was over 100 µM.
As to `O=C1NC(=S)S/C1=C\c1ccc(O)cc1`, the inhibition entry in the series on Chikungunya virus [1] was “inactive”. Moreover, the CC50 at 72 h in series [2] is over 100 µM.
For `O=C1NC(=S)S/C1=C\c1ccc2ccccc2c1`, the IC50 in the series on Chikungunya virus [3] was found to be 3.6 µM. Moreover, in series [2], the CC50 at 72 h is over 100 µM.
`O=C1NC(=S)S/C1=C\c1ccccc1[N+](=O)[O-]`: the inhibition entry with Chikungunya virus [1] is “inactive”. For the same molecule, the CC50 at 72 h in series [2] was over 100 µM.
In the same order, the values of `O=C1NC(=S)S/C1=C\c1cccs1` are “inactive” and over 100 µM.
As for `O=C1NC(=S)S/C1=C\c1ccc(Cl)cc1`, in the series with Chikungunya virus [1], the inhibition entry is “inactive”. Moreover, the CC50 at 72 h in series [2] was over 100 µM.
Regarding `N=C1NC(=O)/C(=C/c2ccc(O)cc2)S1` [MIRIN], the inhibition entry in the series with Chikungunya virus [1] is “inactive”. In addition, the cytotoxic concentration (CC50) at 72 h in series [2] is over 100 µM.

For the origin of these results see ChEMBL document CHEMBL3352512, “Thiazolidone derivatives as inhibitors of chikungunya virus” (Eur J Med Chem, 2015).
